Laboratory results reported in ChEMBL document CHEMBL4699420, “Pyrazolyl-pyrimidones inhibit the function of human solute carrier protein SLC11A2 (hDMT1) by metal chelation” (RSC Med Chem, 2020).
Calls of active or inactive are those of the source. No cut-off for these calls is given here.

Tests used:
[1] = Metal chelating activity assessed as compound-Fe2+ complex formation by measuring precipitation at 10 uM incubated with radilolabeled-55Fe2+ for 15 mins in aqueous buffer of pH 7.4 by scintillation counting analysis
In short: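 Uptake solution (pH 7.4) with 1 μM Fe2+, 100 μM ascorbic acid, 0.5 μCi/mL 55Fe2+ and 10 μM compound, incubated 15 min at RT in polypropylene tubes. Aliquots taken in quadruplicate for scintillation counting of remaining 55Fe2+.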

[2] = tested on: HEK293T; assay: (§1) Metal chelating activity assessed as inhibition of human ZIP8 expressed in HEK293T cells by measuring inhibition of radiolabeled 55Fe2+ uptake at 10 uM preincubated with compound for 5 mins followed by incubation with Fe2+ and radiolabeled 55Fe2+ for 15 mins at extracellular pH of 7.4 by scintillation counting analysis; format: cell-based; settings: time 20.0 min
In short: (§2)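 HEK293T cells were seeded 30,000/well and transiently transfected with DsRED-hZIP8 by Lipofectamine 24 h later; assays ran the next day. Cells got a 5 min compound preincubation, then 15 min RT uptake with 100 μM ascorbate, Fe²⁺ and ⁵⁵Fe²⁺ (0.5 μCi/mL). An ice-cold wash followed, then scintillation counting, with counts converted to influx rates.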

[3] = tested on: HEK293T; assay: as §1, with “DMT1” for “ZIP8”, “5.5” for “7.4”; format: cell-based; settings: time 20.0 min
In short: as §2, with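 “DsRED-hDMT1” for “DsRED-hZIP8”, “After a wash in uptake solution, cells” for “Cells”, “uptake in pH 5.5 uptake solution” for “uptake”, “ice-cold pH 7.5” for “ice-cold”, “cpm” for “counts”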

[4] = Metal chelating activity assessed as compound-Fe2+ complex formation at 20 uM preincubated with Fe2+ for 5 mins followed by calcein challenge in aqueous buffer of pH 5.5 and measured after 5 mins by calcein quenching assay; settings: time 10.0 min
[5] = target: T1, Natural resistance-associated macrophage protein 2 (Homo sapiens, UniProt P49281); assay: Inhibition of human DMT1 expressed in HEK293 cells assessed as inhibition of radiolabeled 55Fe2+ uptake incubated for 1 hr by microplate scintillation counting analysis; format: cell-based; settings: in the assay text read “incubated for 15 mins” for “incubated for 1 hr”
T1 sequence (P49281 whole entry): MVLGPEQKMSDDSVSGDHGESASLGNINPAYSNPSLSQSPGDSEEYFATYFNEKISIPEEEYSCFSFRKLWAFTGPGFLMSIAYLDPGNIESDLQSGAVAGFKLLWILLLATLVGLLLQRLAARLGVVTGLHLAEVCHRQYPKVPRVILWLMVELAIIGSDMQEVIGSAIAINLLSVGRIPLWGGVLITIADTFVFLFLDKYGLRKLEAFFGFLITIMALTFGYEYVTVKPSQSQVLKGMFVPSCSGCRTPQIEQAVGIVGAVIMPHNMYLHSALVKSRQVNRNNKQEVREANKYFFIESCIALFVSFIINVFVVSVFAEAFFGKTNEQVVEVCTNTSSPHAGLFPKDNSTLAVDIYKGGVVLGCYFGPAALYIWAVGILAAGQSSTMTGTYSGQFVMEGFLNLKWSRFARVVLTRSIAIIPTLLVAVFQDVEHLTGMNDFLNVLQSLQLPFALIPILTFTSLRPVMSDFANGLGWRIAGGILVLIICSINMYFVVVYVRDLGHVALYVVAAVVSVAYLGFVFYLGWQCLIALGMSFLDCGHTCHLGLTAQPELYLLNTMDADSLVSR
In short: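 HEK293 cells stably expressing DsRED-hDMT1 were cultured in DMEM with 10% FBS, 10 mM HEPES and 1 mM Na-pyruvate, and seeded 50,000/well 24 h ahead. Cells got a 5 min compound preincubation, then 15 min RT uptake at pH 5.5 with 100 μM ascorbate, Fe²⁺ and ⁵⁵Fe²⁺ (0.5 μCi/mL). After an ice-cold pH 7.5 wash, cells sat 1 h in scintillant. Counts were converted to influx rates and fitted with a 4-parameter sigmoid for IC50.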

[6] = Metal chelating activity assessed as compound-Fe2+ complex formation by measuring precipitation at 10 uM incubated with radilolabeled-55Fe2+ for 15 mins in aqueous buffer of pH 7.4 by scintillation counting analysis
[7] = Metal chelating activity assessed as compound-Cd2+ complex formation by measuring precipitation at 0.4 mM in aqueous buffer of pH 5.5 by isothermal titration calorimetry
In short: (§3)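 Cadmium chloride titrated into 0.4 mM compound (from 10 mM DMSO stock) at 25 °C, stirring 750 rpm. Buffer was 20 mM HEPES/150 mM NaCl pH 7.5 or 20 mM MES/150 mM NaCl pH 5.5. First injection 0.4 μL, then 2 μL every 150 s. Buffer/DMSO control titrations run. Fit to a one-set-of-sites model, with fitting errors on KD.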

[8] = Metal chelating activity assessed as compound-Cd2+ complex formation by UV-Vis titration based analysis
[9] = Metal chelating activity assessed as compound-Fe2+ complex formation by UV-Vis titration based analysis
[10] = as §1, with “uptake” for “uptake at 10 uM”; format: cell-based; settings: HEK-293T; in short: as §2
[11] = Metal chelating activity assessed as compound-Cd2+ complex formation at ratio of 2:1 at 0.4 mM in aqueous buffer of pH 7.4 by isothermal titration calorimetry; in short: as §3
[12] = target: T1, Natural resistance-associated macrophage protein 2; assay: Inhibition of human DMT1 expressed in Xenopus oocytes assessed as inhibition of channel currents at -50 mV holding potential by two-electrode voltage clamp assay; format: cell-based; settings: oocyte
In short: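 Xenopus oocytes were injected with 20 ng hDMT1 cRNA and used 3–5 days later. Holding current at Vh −50 mV was recorded, low-pass filtered at 500 Hz and digitized at 5 kHz.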

[13] = target: T2, Natural resistance-associated macrophage protein 2 (Homo sapiens) (UniProt P49281); assay: Inhibition of human DMT1 expressed in Xenopus laevis oocytes assessed as reduction in radiolabeled 55Fe2+ uptake at 10 uM preincubated for 5 mins followed by incubation with Fe2+ and radiolabeled 55Fe2+ and measured after 10 mins by scintillation counting method relative to control; format: cell-based; settings: Oocyte, time 15.0 min
T2 sequence (whole entry): T1 sequence (P49281 whole entry)
In short: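 Xenopus oocytes injected with 20 ng hDMT1 cRNA, tested 3-5 days later, 10-15 oocytes per condition. 5 min RT in pH 5.5 transport medium with 10 μM compound, then 10 min with compound, 100 μM ascorbate, 1 μM Fe2+ and 0.5 μCi/mL 55Fe2+. Ice-cold rinse with 250 μM Fe2+, SDS solubilization, scintillation counting. Compound-free and non-injected oocytes run in parallel.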

[14] = target: T2, Natural resistance-associated macrophage protein 2 (Homo sapiens); assay: Inhibition of human DMT1 expressed in HEK293T cells by measuring inhibition of radiolabeled 55Fe2+ uptake at 10 uM preincubated with compound for 5 mins followed by incubation with Fe2+ and radiolabeled 55Fe2+ for 15 mins at extracellular pH of 5.5 by scintillation counting analysis; format: cell-based; settings: time 20.0 min
In short: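 HEK293T cells seeded at 30,000/well 48 h ahead and transiently transfected 24 h later with DsRED-hDMT1. After wash in uptake buffer, 5 min preincubation with compound, then 15 min at RT in pH 5.5 uptake solution with 100 μM ascorbic acid, Fe2+ and 55Fe2+ (0.5 μCi/mL). Ice-cold pH 7.5 wash, scintillation counting, cpm converted to influx rate.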

Q: With `Cc1cc(O)nc(-n2nc(C)cc2C)n1` as the molecule, how does the Activity [1] read?
A: inactive

Q: And the Activity [2]?
A: Active

Q: And the Activity [3]?
A: Active

Q: What about the Activity [4] of the same molecule?
A: inactive

Q: For `Cc1cc(=O)[nH]c(-n2[nH]c(C)c(C(=O)Nc3cccc(C(F)(F)F)c3)c2=O)n1`, which inhibition [3] is on record?
A: < 20%

Q: Which inhibition [3] does the source give for `Cc1cc(=O)[nH]c(-n2nc(C)c(-c3ccccc3)c2C)n1` here?
A: < 20%

Q: Which inhibition [3] does the source give for `CCc1cc(=O)n(-c2nc(C)cc(=O)[nH]2)[nH]1` here?
A: < 20%

Q: For `Cc1cc(=O)[nH]c(-n2[nH]c(C)c(Cc3ccccc3)c2=O)n1`, which inhibition [3] is on record?
A: < 20%

Q: With `N=C(N)SCc1cccc(CSC(=N)N)c1` as the molecule, how does the IC50 [5] read?
A: 7 µM

Q: For `Cc1nn(-c2ccccn2)c(O)c1C(=O)Nc1cccc(C(F)(F)F)c1`, which Activity [6] is on record?
A: Active

Q: And the Activity [1]?
A: Active

Q: And the Activity [2]?
A: Active

Q: And the Activity [3]?
A: Active

Q: What about the Activity [4] of the same molecule?
A: Active

Q: Which inhibition [3] does the source give for `CCOC(=O)c1cnc(-n2[nH]c(C)cc2=O)[nH]c1=O` here?
A: < 20%

Q: Which inhibition [3] does the source give for `Cc1cc(=O)[nH]c(-n2nc3c(c2C)CCC3)n1` here?
A: < 20%

Q: For `Cc1cc(=O)[nH]c(-n2nc(-c3ccccc3)cc2C)n1`, which inhibition [3] is on record?
A: < 20%

Q: For `Cc1cc(=O)[nH]c(-n2nc3c(c2C)CNCC3)n1`, which inhibition [3] is on record?
A: < 20%

Q: With `CCc1cc(=O)[nH]c(-n2[nH]c(C)cc2=O)n1` as the molecule, how does the inhibition [3] read?
A: < 20%

Q: For `Cc1cc(=O)[nH]c(-n2nc3c(c2C)COCC3)n1`, which inhibition [3] is on record?
A: < 20%

Q: For `Cc1cc(=O)[nH]c(-n2nc(C(C)(C)C)cc2C)n1`, which inhibition [3] is on record?
A: < 20%

Q: Which inhibition [3] does the source give for `Cc1cc(=O)[nH]c(-n2nc(C)c(Cc3ccccc3)c2C)n1` here?
A: < 20%

Q: For `Cc1cc(=O)[nH]c(-n2nc3c(c2C)CCCC3)n1`, which Activity [7] is on record?
A: Active

Q: What about the Activity [1] of the same molecule?
A: Active

Q: What about the Activity [8] of the same molecule?
A: inactive

Q: And the Activity [9]?
A: inactive

Q: What about the IC50 [10] of the same molecule?
A: 1.4 µM

Q: What about the Activity [11] of the same molecule?
A: Active

Q: What about the IC50 [12] of the same molecule?
A: Not Active

Q: What about the Activity [2] of the same molecule?
A: Active

Q: What about the Activity [3] of the same molecule?
A: Active

Q: What about the Activity [4] of the same molecule?
A: Active

Q: For `N=C(N)SCc1cccc2c1oc1c(CSC(=N)N)cccc12`, which Activity [1] is on record?
A: inactive

Q: What about the inhibition [13] of the same molecule?
A: 100%

Q: What about the Activity [2] of the same molecule?
A: inactive

Q: And the inhibition [14]?
A: Active

Q: For `Cc1cc(C)nc(-n2nc(C)cc2C)n1`, which inhibition [3] is on record?
A: < 20%
